How the values were obtained:
[1] = Inhibition of HCV NS4A-tethered single chain NS3 serine protease by spectrophotometric assay; set-up: species or system Hepacivirus hominis
Procedure, shortened: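 Continuous assay with NS4A-tethered single-chain NS3 serine protease; potency given as Ki*.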

Hepatitis C virus = experiment: Antiviral activity against Hepatitis C virus genotype 1 infected in human hepatocytes by replicon assay; assay type: functional, Hepacivirus hominis; conditions: genotype 1, Hepatocyte
Procedure, shortened: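 HCV genotype 1 replicon cell assay; EC90 reported, within 3-fold at 95% confidence for a single assay and within 2-fold for multiple assays.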

[2] = Cytotoxicity against human hepatocytes assessed as effect on GAPDH RNA level […]; assay type: cell-based, Hepatocyte
Procedure, shortened: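 Counter-screen for cellular toxicity measuring GAPDH; CC50 reported.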

Ki [1] | Compound | EC90 (Hepatitis C virus) | CC50 [2]
39 nM | CC(C)(C)[C@H](NC(=O)NC1(C(=O)OCC2CC2)CCCCC1)C(=O)N1C[C@H]2[C@@H]([C@H]1C(=O)NC(CC1CC1)C(=O)C(N)=O)C2(C)C (mixture of isomers) | 60 nM | > 5000 nM
39 nM | CC(C)(C)[C@H](NC(=O)NC1(C(=O)OCc2ccoc2)CCCCC1)C(=O)N1C[C@H]2[C@@H]([C@H]1C(=O)NC(CC1CC1)C(=O)C(N)=O)C2(C)C (mixture of isomers) | 20 nM | > 5000 nM
38 nM | C=CCNC(=O)C(=O)C(CCCC)NC(=O)[C@@H]1[C@@H]2[C@H](CN1C(=O)[C@@H](NC(=O)N[C@H](C(=O)C1CC1)C1CCCCC1)C(C)(C)C)C2(C)C (mixture of isomers) | 900 nM | > 5000 nM
170 nM | CC(C)(C)[C@H](NC(=O)NC1(C(=O)OCc2ccccc2)CC1)C(=O)N1C[C@H]2[C@@H]([C@H]1C(=O)NC(CC1CC1)C(=O)C(N)=O)C2(C)C (mixture of isomers) | 1000 nM | > 5000 nM
20 nM | CC(C)[C@H](NC(=O)N[C@H](C(=O)N1C[C@H]2[C@@H]([C@H]1C(=O)NC(CC1CC1)C(=O)C(N)=O)C2(C)C)C(C)(C)C)C(=O)C1CCC1 (mixture of isomers) | 350 nM | > 5000 nM
77 nM | CC(C)[C@H](NC(=O)N[C@H](C(=O)N1C[C@H]2[C@@H]([C@H]1C(=O)NC(CC1CC1)C(=O)C(N)=O)C2(C)C)C(C)(C)C)[C@H](O)c1ccccc1 (mixture of isomers) | – | > 5000 nM
50 nM | C=C(c1ccccc1)[C@@H](NC(=O)N[C@H](C(=O)N1C[C@H]2[C@@H]([C@H]1C(=O)NC(CC1CC1)C(=O)C(N)=O)C2(C)C)C(C)(C)C)C(C)C (mixture of isomers) | – | > 5000 nM
13 nM | CC(C)[C@H](NC(=O)N[C@H](C(=O)N1C[C@H]2[C@@H]([C@H]1C(=O)NC(CC1CC1)C(=O)C(N)=O)C2(C)C)C(C)(C)C)C(=O)OCc1ccccc1 (mixture of isomers) | 35 nM | > 5000 nM
110 nM | CC(C)(C)[C@H](NC(=O)NC1(C(=O)NS(=O)(=O)c2ccccc2)CCCCC1)C(=O)N1C[C@H]2[C@@H]([C@H]1C(=O)NC(CC1CC1)C(=O)C(N)=O)C2(C)C (mixture of isomers) | 5000 nM | > 5000 nM
120 nM | CC(C)(C)[C@H](NC(=O)NC1(COC(=O)c2ccccc2)CCCCC1)C(=O)N1C[C@H]2[C@@H]([C@H]1C(=O)NC(CC1CC1)C(=O)C(N)=O)C2(C)C (mixture of isomers) | 1000 nM | > 5000 nM
67 nM | CC(C)(C)[C@H](NC(=O)N[C@H](C(=O)N1C[C@H]2[C@@H]([C@H]1C(=O)NC(CC1CC1)C(=O)C(N)=O)C2(C)C)C(C)(C)C)C(=O)OCc1ccccc1 (mixture of isomers) | 50 nM | > 5000 nM
13 nM | CC(C)[C@H](NC(=O)N[C@H](C(=O)N1C[C@H]2[C@@H]([C@H]1C(=O)NC(CC1CC1)C(=O)C(N)=O)C2(C)C)C(C)(C)C)C(=O)C1CCCCC1 (mixture of isomers) | 200 nM | > 5000 nM
31 nM | CC(C)(C)[C@H](NC(=O)NC1(C(=O)OCc2ccsc2)CCCCC1)C(=O)N1C[C@H]2[C@@H]([C@H]1C(=O)NC(CC1CC1)C(=O)C(N)=O)C2(C)C (mixture of isomers) | 20 nM | > 5000 nM
9 nM | CC(C)(C)[C@H](NC(=O)NC1(C(=O)O)CCCCC1)C(=O)N1C[C@H]2[C@@H]([C@H]1C(=O)NC(CC1CC1)C(=O)C(N)=O)C2(C)C (mixture of isomers) | 5000 nM | > 5000 nM
80 nM | CC(C)[C@H](NC(=O)N[C@H](C(=O)N1C[C@H]2[C@@H]([C@H]1C(=O)NC(CC1CC1)C(=O)C(N)=O)C2(C)C)C(C)(C)C)C(=O)O[C@H](C)c1ccccc1 (mixture of isomers) | 600 nM | > 5000 nM
10 nM | CC(C)[C@H](NC(=O)N[C@H](C(=O)N1C[C@H]2[C@@H]([C@H]1C(=O)NC(CC1CC1)C(=O)C(N)=O)C2(C)C)C(C)(C)C)c1nnn[nH]1 (mixture of isomers) | 1000 nM | > 5000 nM
12 nM | CC(C)C(=O)[C@@H](NC(=O)N[C@H](C(=O)N1C[C@H]2[C@@H]([C@H]1C(=O)NC(CC1CC1)C(=O)C(N)=O)C2(C)C)C(C)(C)C)C(C)C (mixture of isomers) | 150 nM | > 5000 nM
14 nM | CC(=O)[C@@H](NC(=O)N[C@H](C(=O)N1C[C@H]2[C@@H]([C@H]1C(=O)NC(CC1CC1)C(=O)C(N)=O)C2(C)C)C(C)(C)C)C(C)C (mixture of isomers) | 400 nM | > 5000 nM

Ki [1] | Compound | EC90 (Hepatitis C virus) | CC50 [2]
8 nM | CC1(NC(=O)N[C@H](C(=O)N2C[C@H]3[C@@H](C2C(=O)NC(CC2CCC2)C(=O)C(N)=O)C3(C)C)C(C)(C)C)CCCCC1 (some centres not stated) | 200 nM | > 5000 nM
10 nM | CC(C)(C)[C@H](NC(=O)N[C@H](C(=O)OCc1ccccc1)C1CCCCC1)C(=O)N1C[C@H]2[C@@H]([C@H]1C(=O)NC(CC1CC1)C(=O)C(N)=O)C2(C)C (mixture of isomers) | 20 nM | > 5000 nM
58 nM | CC(C)(C)[C@H](NC(=O)NC1(C(=O)OCc2ccccc2)CCCC1)C(=O)N1C[C@H]2[C@@H]([C@H]1C(=O)NC(CC1CC1)C(=O)C(N)=O)C2(C)C (mixture of isomers) | 30 nM | > 5000 nM
30 nM | COC(=O)C1(NC(=O)N[C@H](C(=O)N2C[C@H]3[C@@H]([C@H]2C(=O)NC(CC2CC2)C(=O)C(N)=O)C3(C)C)C(C)(C)C)CCCCC1 (mixture of isomers) | 200 nM | > 5000 nM
80 nM | C[C@@H](OC(=O)C1(NC(=O)N[C@H](C(=O)N2C[C@H]3[C@@H]([C@H]2C(=O)NC(CC2CC2)C(=O)C(N)=O)C3(C)C)C(C)(C)C)CCCCC1)c1ccccc1 (mixture of isomers) | 600 nM | > 5000 nM
9 nM | CC(C)(C)[C@H](NC(=O)N[C@H](C(=O)OCc1ccccc1)C1CCCC1)C(=O)N1C[C@H]2[C@@H]([C@H]1C(=O)NC(CC1CC1)C(=O)C(N)=O)C2(C)C (mixture of isomers) | 25 nM | > 5000 nM
210 nM | CC(C)(NC(=O)N[C@H](C(=O)N1C[C@H]2[C@@H]([C@H]1C(=O)NC(CC1CC1)C(=O)C(N)=O)C2(C)C)C(C)(C)C)C(=O)OCc1ccccc1 (mixture of isomers) | 1480 nM | > 5000 nM
9 nM | CC1(NC(=O)N[C@H](C(=O)N2C[C@H]3[C@@H]([C@H]2C(=O)NC(CC2CC2)C(=O)C(N)=O)C3(C)C)C(C)(C)C)CCCCC1 (mixture of isomers) | 200 nM | > 5000 nM
100 nM | CC(C)(C)[C@H](NC(=O)NC1(C(=O)c2ccccc2)CCCCC1)C(=O)N1C[C@H]2[C@@H]([C@H]1C(=O)NC(CC1CC1)C(=O)C(N)=O)C2(C)C (mixture of isomers) | 2000 nM | > 5000 nM
28 nM | CC(C)(C)[C@H](NC(=O)NC1(C(=O)OCc2ccco2)CCCCC1)C(=O)N1C[C@H]2[C@@H]([C@H]1C(=O)NC(CC1CC1)C(=O)C(N)=O)C2(C)C (mixture of isomers) | 30 nM | > 5000 nM
290 nM | CC(C)[C@@](C)(NC(=O)N[C@H](C(=O)N1C[C@H]2[C@@H]([C@H]1C(=O)NC(CC1CC1)C(=O)C(N)=O)C2(C)C)C(C)(C)C)C(=O)OCc1ccccc1 (mixture of isomers) | – | > 5000 nM
12 nM | CC(C)[C@H](NC(=O)N[C@H](C(=O)N1C[C@H]2[C@@H]([C@H]1C(=O)NC(CC1CC1)C(=O)C(N)=O)C2(C)C)C(C)(C)C)C(=O)C(C)(C)C (mixture of isomers) | 200 nM | > 5000 nM
60 nM | CO[C@H](c1ccccc1)[C@@H](NC(=O)N[C@H](C(=O)N1C[C@H]2[C@@H]([C@H]1C(=O)NC(CC1CC1)C(=O)C(N)=O)C2(C)C)C(C)(C)C)C(C)C (mixture of isomers) | – | > 5000 nM
6 nM | CC(C)[C@H](NC(=O)N[C@H](C(=O)N1C[C@H]2[C@@H]([C@H]1C(=O)NC(CC1CC1)C(=O)C(N)=O)C2(C)C)C(C)(C)C)C(=O)NS(=O)(=O)c1ccccc1 (mixture of isomers) | 5000 nM | > 5000 nM
44 nM | CC(C)[C@](C)(NC(=O)N[C@H](C(=O)N1C[C@H]2[C@@H]([C@H]1C(=O)NC(CC1CC1)C(=O)C(N)=O)C2(C)C)C(C)(C)C)C(=O)OCc1ccccc1 (mixture of isomers) | 500 nM | > 5000 nM
10 nM | CC(C)(C)[C@H](NC(=O)N[C@H](C(=O)OCc1ccccc1)C1CC1)C(=O)N1C[C@H]2[C@@H]([C@H]1C(=O)NC(CC1CC1)C(=O)C(N)=O)C2(C)C (mixture of isomers) | 20 nM | > 5000 nM
59 nM | CC(C)[C@@H](Cc1ccccc1)NC(=O)N[C@H](C(=O)N1C[C@H]2[C@@H]([C@H]1C(=O)NC(CC1CC1)C(=O)C(N)=O)C2(C)C)C(C)(C)C (mixture of isomers) | – | > 5000 nM
50 nM | CO/N=C(\c1ccccc1)[C@@H](NC(=O)N[C@H](C(=O)N1C[C@H]2[C@@H]([C@H]1C(=O)NC(CC1CC1)C(=O)C(N)=O)C2(C)C)C(C)(C)C)C(C)C (mixture of isomers) | – | > 5000 nM

From ChEMBL document CHEMBL1136954, “Toward the back-up of boceprevir (SCH 503034): discovery of new extended P4-capped ketoamide inhibitors of hepatitis C virus NS3 serine protease with improved potency and pharmacokinetic profiles” (J Med Chem, 2009)
